Molecules are shown by their SMILES. The list shows a part of the results. A number with no mark means an inactive call. Calls of active or inactive are those of the source.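 Rule for the calls: active = average inhibition over triplicates above the hit cutoff set in the earlier primary screen (cut at about 25% in these data); inactive = the rest.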

Sequence of ADP-ribosylation factor GTPase-activating protein 1 (Rattus norvegicus) (Q62848 whole entry, looked up, the tested form may be a part): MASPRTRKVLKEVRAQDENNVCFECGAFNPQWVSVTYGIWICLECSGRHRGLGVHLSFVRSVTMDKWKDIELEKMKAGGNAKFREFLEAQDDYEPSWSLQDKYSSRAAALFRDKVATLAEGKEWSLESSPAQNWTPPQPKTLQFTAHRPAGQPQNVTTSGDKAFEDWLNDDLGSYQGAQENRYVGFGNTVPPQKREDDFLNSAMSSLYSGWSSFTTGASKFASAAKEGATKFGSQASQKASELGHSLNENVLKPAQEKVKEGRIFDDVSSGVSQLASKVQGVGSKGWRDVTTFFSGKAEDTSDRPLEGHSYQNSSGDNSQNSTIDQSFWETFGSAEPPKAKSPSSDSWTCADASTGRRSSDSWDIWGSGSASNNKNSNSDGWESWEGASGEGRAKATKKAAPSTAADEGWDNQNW

The test concerns the target ADP-ribosylation factor GTPase-activating protein 1 (Rattus norvegicus) (UniProt Q62848). Nature of the test: ARFGAP1 inhibitor hit confirmation, biochemical, fluorescence polarization, triplicate (AID 651608).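 Note: 0% = Arfgap1 plus ARF1-GTP with DMSO and 100% = wells lacking Arfgap1.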 The note with it: ARFGAP1-stimulated ARF1 GTP hydrolysis, GDP tracer FP; at 16.5 µM; active compounds read high. In outline: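 Assay system: purified rat Arfgap1 GAP domain with human ARF1; signal: GDP tracer fluorescence polarization; reagent: GTP-loaded human ARF1 missing its first 17 residues; benchmarks: high control wells lacking Arfgap1; medium: HEPES-based assay buffer at pH 7.5; incubation: reaction 120 min at 25 °C after 20 min pre-incubation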
A general note: In fluorescence polarisation assays a small probe gives low polarisation when free and higher when bound to something large.
Consider `COc1cccc(CNc2nc(C(F)(F)F)nc3ccccc23)c1`, for which the inhibition (usually the relative decrease from the control value, in per cent) was 8.01%.
As for `O=C(CCc1ccccc1)Nc1ncc([N+](=O)[O-])s1`, the figure is -7.17%; as for `CCn1c(SCc2cc(=O)n3ccsc3n2)nc2ccccc21`, -5.82%.
On to `Cc1ccc(NC(=O)c2ccc(Oc3ncccn3)cc2)cc1`, for which the inhibition is 1.89%.
As for `Cc1cc(C)cc(NC(=O)C2CCCN(S(=O)(=O)c3ccc4[nH]c(=O)ccc4c3)C2)c1` (stereo not given), the figure is 0.48%.
With `CCOC(=O)C1CCN(C(c2cc3cc(C)cc(C)c3[nH]c2=O)c2nnnn2C2CCCCC2)CC1` (stereo not given), the inhibition is 0.48%.
Next, `COC(=O)c1cc2c(c3c4ccccc4n(S(=O)(=O)c4cccc(C)c4)c13)C(=O)N(Cc1ccccc1)C2`: -0.32%; `O=C(/C=C/c1cn(-c2ccccc2)nc1-c1ccc2c(c1)OCCO2)NCCCN1CCOCC1`: 13%.
As for `C#C[C@]1(O)CC[C@H]2[C@@H]3CCC4=CC(=O)CC[C@@H]4[C@H]3CC[C@@]21CC`, the figure is 4.82%; as for `CCO[C@@H]1OC(C(N)=O)=C[C@H](c2ccc(Br)cc2)[C@H]1CCCO`, 0.74%.
Next, `COc1ccc(NC(=O)c2cn(-c3ccccc3)nc2SC)cc1`: 18.4%; `Cc1ccc2nc(SCC(=O)N3CC(C)OC(C)C3)nc(=O)n2c1` (stereo not given): 90.3% (active).
With `CCOC(=O)c1ccc(Nc2cc3ccccc3c(=O)[nH]2)cc1`, the inhibition was 9.83%.
Regarding `CC(C)CCSc1ncnc2c1oc1nc3c(cc12)COC(C)(C)C3`, the inhibition is 1.56%.
With `COc1ccc(Cl)cc1NC(=O)Cn1nc(-c2ccc(C)cc2)n(C)c1=S`, the inhibition is 1.54%.
